This note sets out measurements from ChEMBL document CHEMBL1759987, “2-Acylamino-5-chlorobenzophenones with enhanced selectivity towards malaria parasites” (Eur J Med Chem, 2011).

Bounds are passed on as bounds.

System in the first series: not listed separately
Kind of series: Selectivity index, CC50 for HeLa cells to IC50 for Plasmodium falciparum. The class given is functional.
`Cl.N[C@@H](C(=O)Nc1ccc(Cl)cc1C(=O)c1ccccc1)c1ccccc1`: the “Ratio CC50/IC50” value is 1.
Still for that read-out and setting: to `Cl.N[C@H](C(=O)Nc1ccc(Cl)cc1C(=O)c1ccccc1)c1ccccc1` belongs 3; to `CC(C)(C)OC(=O)N[C@@H](C(=O)Nc1ccc(Cl)cc1C(=O)c1ccccc1)c1ccccc1`, 17; to `CC(C)(C)OC(=O)N[C@H](C(=O)Nc1ccc(Cl)cc1C(=O)c1ccccc1)c1ccccc1`, 13.
In the case of `CN1CCN(C(=O)N[C@@H](C(=O)Nc2ccc(Cl)cc2C(=O)c2ccccc2)c2ccccc2)CC1`, the “Ratio CC50/IC50” value came to 45.
In the case of `CC(C)(C)OC(=O)N1CCN(C(C(=O)Nc2ccc(Cl)cc2C(=O)c2ccccc2)c2ccccc2)CC1` (centres undefined), the “Ratio CC50/IC50” value was determined as 11.
Still for that read-out and setting: to `O=C(c1ccccc1)c1cc(Cl)ccc1NC(=O)C(c1ccccc1)N1CCSCC1` (racemic) belongs 10.
On to `O=C(c1ccccc1)c1cc(Cl)ccc1NC(=O)C(c1ccccc1)N1CCC(CCO)CC1` (racemic), for which the “Ratio CC50/IC50” value amounted to 1.
`CCCN1CCN(C(C(=O)Nc2ccc(Cl)cc2C(=O)c2ccccc2)c2ccccc2)CC1` (racemic): the “Ratio CC50/IC50” value came out at 6.
Same read-out and setting: to `COC(=O)CN1CCN(C(C(=O)Nc2ccc(Cl)cc2C(=O)c2ccccc2)c2ccccc2)CC1` (racemic) belongs 33; to `O=C(O)CN1CCN(C(C(=O)Nc2ccc(Cl)cc2C(=O)c2ccccc2)c2ccccc2)CC1` (racemic), 34; to `NC(=O)CN1CCN(C(C(=O)Nc2ccc(Cl)cc2C(=O)c2ccccc2)c2ccccc2)CC1` (racemic), 22.
On the same count and under the same terms, to `CC(C)NC(=O)CN1CCN(C(C(=O)Nc2ccc(Cl)cc2C(=O)c2ccccc2)c2ccccc2)CC1` (racemic) belongs 41; to `CN(C)CCN1CCN(C(C(=O)Nc2ccc(Cl)cc2C(=O)c2ccccc2)c2ccccc2)CC1` (racemic), 15; to `O=C(c1ccccc1)c1cc(Cl)ccc1NC(=O)C(c1ccc(F)cc1)N1CCN(CCO)CC1` (racemic), 45.
Still for that read-out and setting: the same measure for `O=C(c1ccccc1)c1cc(Cl)ccc1NC(=O)C(c1ccc(C(F)(F)F)cc1)N1CCN(CCO)CC1` (racemic): 28.
Consider `O=C(c1ccccc1)c1cc(Cl)ccc1NC(=O)C(c1ccc(Br)cc1)N1CCN(CCO)CC1` (racemic), for which the “Ratio CC50/IC50” value stood at 31.
On the same count and under the same terms, the same measure for `O=C(c1ccccc1)c1cc(Cl)ccc1NC(=O)C(c1ccc(-c2ccccc2)cc1)N1CCN(CCO)CC1` (racemic): 59.

A further series concerns Plasmodium falciparum. Kind of series: Antiplasmodial activity against multidrug- resistant Plasmodium falciparum Dd2 assessed as inhibition of [3H]hypoxanthine incorporation after 72 hrs. The class given is functional, organism-based. The essentials: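 Dd2 parasites kept in continuous culture and sorbitol-synchronized, then exposed to a range of concentrations for 72 h. Growth read by [3H]-hypoxanthine incorporation and converted to percent inhibition. IC50 taken from sigmoidal dose-response curves fitted with a Hill function. At least three independent repeats, reported as mean ± SEM.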
`Cl.N[C@@H](C(=O)Nc1ccc(Cl)cc1C(=O)c1ccccc1)c1ccccc1`: the IC50 stood at 9.25 µM.
Still for that read-out and setting: to `Cl.N[C@H](C(=O)Nc1ccc(Cl)cc1C(=O)c1ccccc1)c1ccccc1` belongs > 16 µM; to `CC(C)(C)OC(=O)N[C@@H](C(=O)Nc1ccc(Cl)cc1C(=O)c1ccccc1)c1ccccc1`, 6.18 µM; to `CC(C)(C)OC(=O)N[C@H](C(=O)Nc1ccc(Cl)cc1C(=O)c1ccccc1)c1ccccc1`, 8.47 µM.
Same read-out and setting: the same measure for `CN1CCN(C(=O)N[C@@H](C(=O)Nc2ccc(Cl)cc2C(=O)c2ccccc2)c2ccccc2)CC1`: 1.35 µM; for `CC(C)(C)OC(=O)N1CCN(C(C(=O)Nc2ccc(Cl)cc2C(=O)c2ccccc2)c2ccccc2)CC1` (centres undefined): 8.21 µM.
Still for that read-out and setting: to `O=C(c1ccccc1)c1cc(Cl)ccc1NC(=O)C(c1ccccc1)N1CCSCC1` (racemic) belongs 11.5 µM.
Take `O=C(c1ccccc1)c1cc(Cl)ccc1NC(=O)C(c1ccccc1)N1CCC(CCO)CC1` (racemic): the IC50 was 15 µM.
Same read-out and setting: the same measure for `CCCN1CCN(C(C(=O)Nc2ccc(Cl)cc2C(=O)c2ccccc2)c2ccccc2)CC1` (racemic): 6.23 µM; for `COC(=O)CN1CCN(C(C(=O)Nc2ccc(Cl)cc2C(=O)c2ccccc2)c2ccccc2)CC1` (racemic): > 3 µM.
On the same count and under the same terms, the same measure for `O=C(O)CN1CCN(C(C(=O)Nc2ccc(Cl)cc2C(=O)c2ccccc2)c2ccccc2)CC1` (racemic): > 3 µM; for `NC(=O)CN1CCN(C(C(=O)Nc2ccc(Cl)cc2C(=O)c2ccccc2)c2ccccc2)CC1` (racemic): 3.32 µM.
The same measure, in the same setting: to `CC(C)NC(=O)CN1CCN(C(C(=O)Nc2ccc(Cl)cc2C(=O)c2ccccc2)c2ccccc2)CC1` (racemic) belongs 0.98 µM.
As to `CN(C)CCN1CCN(C(C(=O)Nc2ccc(Cl)cc2C(=O)c2ccccc2)c2ccccc2)CC1` (racemic), the IC50 amounted to 2.56 µM.
Still for that read-out and setting: to `O=C(c1ccccc1)c1cc(Cl)ccc1NC(=O)C(c1ccc(F)cc1)N1CCN(CCO)CC1` (racemic) belongs 0.84 µM; to `O=C(c1ccccc1)c1cc(Cl)ccc1NC(=O)C(c1ccc(C(F)(F)F)cc1)N1CCN(CCO)CC1` (racemic), 0.6 µM; to `O=C(c1ccccc1)c1cc(Cl)ccc1NC(=O)C(c1ccc(Br)cc1)N1CCN(CCO)CC1` (racemic), 0.56 µM.
The same measure, in the same setting: the same measure for `O=C(c1ccccc1)c1cc(Cl)ccc1NC(=O)C(c1ccc(-c2ccccc2)cc1)N1CCN(CCO)CC1` (racemic): 0.28 µM.

System in a further series: not listed separately
Kind of series: Cytotoxicity in human HeLa cells assessed as cell viability after 72 hrs. Type of series: cell-based. In short, it runs like this: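 HeLa cells grown in RPMI 1640 with 10% heat-inactivated FBS and gentamicin at 37 °C. About 10,000 cells seeded per well, preincubated 48 h without compound. DMSO stocks (10 mg/ml) diluted 1:200 in medium and added, then 72 h at 37 °C, 5% CO2. Cells fixed with glutaraldehyde, stained with 0.05% methylene blue, eluted with 0.33 M HCl, OD read at 660 nm.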
`Cl.N[C@@H](C(=O)Nc1ccc(Cl)cc1C(=O)c1ccccc1)c1ccccc1`: the half-maximal cytotoxic concentration (CC50) at 72 h stood at 12 µM.
Take `Cl.N[C@H](C(=O)Nc1ccc(Cl)cc1C(=O)c1ccccc1)c1ccccc1`: the cytotoxic concentration (CC50) at 72 h was 43 µM.
Same read-out and setting: to `CC(C)(C)OC(=O)N[C@@H](C(=O)Nc1ccc(Cl)cc1C(=O)c1ccccc1)c1ccccc1` belongs > 108 µM; to `CC(C)(C)OC(=O)N[C@H](C(=O)Nc1ccc(Cl)cc1C(=O)c1ccccc1)c1ccccc1`, > 108 µM.
As for `CN1CCN(C(=O)N[C@@H](C(=O)Nc2ccc(Cl)cc2C(=O)c2ccccc2)c2ccccc2)CC1`, the CC50 at 72 h was found to be 60 µM.
Same read-out and setting: the same measure for `CC(C)(C)OC(=O)N1CCN(C(C(=O)Nc2ccc(Cl)cc2C(=O)c2ccccc2)c2ccccc2)CC1` (centres undefined): > 94 µM; for `O=C(c1ccccc1)c1cc(Cl)ccc1NC(=O)C(c1ccccc1)N1CCSCC1` (racemic): > 111 µM.
Same read-out and setting: to `O=C(c1ccccc1)c1cc(Cl)ccc1NC(=O)C(c1ccccc1)N1CCC(CCO)CC1` (racemic) belongs 19 µM; to `CCCN1CCN(C(C(=O)Nc2ccc(Cl)cc2C(=O)c2ccccc2)c2ccccc2)CC1` (racemic), 38 µM.
Same read-out and setting: the same measure for `COC(=O)CN1CCN(C(C(=O)Nc2ccc(Cl)cc2C(=O)c2ccccc2)c2ccccc2)CC1` (racemic): > 99 µM; for `O=C(O)CN1CCN(C(C(=O)Nc2ccc(Cl)cc2C(=O)c2ccccc2)c2ccccc2)CC1` (racemic): > 102 µM; for `NC(=O)CN1CCN(C(C(=O)Nc2ccc(Cl)cc2C(=O)c2ccccc2)c2ccccc2)CC1` (racemic): 65 µM.
On to `CC(C)NC(=O)CN1CCN(C(C(=O)Nc2ccc(Cl)cc2C(=O)c2ccccc2)c2ccccc2)CC1` (racemic), for which the CC50 at 72 h turned out to be 40 µM.
The same measure, in the same setting: the same measure for `CN(C)CCN1CCN(C(C(=O)Nc2ccc(Cl)cc2C(=O)c2ccccc2)c2ccccc2)CC1` (racemic): 39 µM; for `O=C(c1ccccc1)c1cc(Cl)ccc1NC(=O)C(c1ccc(F)cc1)N1CCN(CCO)CC1` (racemic): 38 µM.
Consider `O=C(c1ccccc1)c1cc(Cl)ccc1NC(=O)C(c1ccc(C(F)(F)F)cc1)N1CCN(CCO)CC1` (racemic), for which the 50% cytotoxic concentration (CC50) at 72 h is 17 µM.
Still for that read-out and setting: the same measure for `O=C(c1ccccc1)c1cc(Cl)ccc1NC(=O)C(c1ccc(Br)cc1)N1CCN(CCO)CC1` (racemic): 17 µM; for `O=C(c1ccccc1)c1cc(Cl)ccc1NC(=O)C(c1ccc(-c2ccccc2)cc1)N1CCN(CCO)CC1` (racemic): 16 µM.

The term IC50 denotes the concentration at which inhibition is half-maximal. A word on the CC50: it is the concentration that lowers cell viability or growth by half.
